# Active and inactive are the calls of the source. The calls are words filed in the database; no cut-off is given here.
# How the values were obtained:
# [1] = tested on: Toxoplasma gondii; assay: Antiparasitic activity against Toxoplasma gondii expressing beta-galactosidase infected in HFF assessed as parasite growth inhibition treated for 2 hrs followed by washout measured after 48 hrs after 72 hrs relative to continuous culture in presence of drug for 48 hrs; type: functional
# Summary of the method: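 β-gal-expressing T. gondii preincubated 30 min with compound dilutions in complete DMEM (10% FBS, gentamicin, 0.2% DMSO), 500 parasites/well onto confluent HFF; compound washed out after 2 h versus continuous exposure; 72 h at 37 °C, 5% CO2. Lysis, chlorophenol red-β-D-galactopyranoside, A570 normalized to untreated; variable-slope log(inhibitor)-response fit; three experiments, n = 4.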
# [2] = target: Actin (Toxoplasma gondii) (UniProt P53476); assay: Induction of Toxoplasma gondii N-terminally his-tagged recombinant actin polymerization at 2 uM after 1 hr using phalloidin staining by fluorescence microscopic analysis
# Summary of the method: (§1)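 His-tagged TgACTI from baculovirus, Ni-NTA purified, cleared at 100000g; 5 μM actin in F-buffer (50 mM KCl, 2 mM MgCl2, 1 mM ATP) with compound plus Alexa 488 phalloidin 1.2 U/μL, 1 h; filaments imaged by fluorescence microscopy (63× oil); lengths averaged over three filaments per point.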
# [3] = target: Actin (Toxoplasma gondii) (UniProt P53476); assay: Induction of Toxoplasma gondii N-terminally his-tagged recombinant actin polymerization at 0.25 uM after 1 hr using phalloidin staining by fluorescence microscopic analysis; summary of the method: as §1
# [4] = target: Actin (Toxoplasma gondii) (UniProt P53476); assay: Induction of Toxoplasma gondii N-terminally his-tagged recombinant actin polymerization after 1 hr; summary of the method: as §1
# [5] = tested on: Toxoplasma gondii; assay: Antiparasitic activity against Toxoplasma gondii expressing beta-galactosidase infected in HFF assessed as parasite growth inhibition after 72 hrs; type: functional, organism-based
# Summary of the method: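 β-gal-expressing parasites preincubated 30 min with compound dilutions in DMEM/10% FBS/gentamicin containing 0.2% DMSO, then inoculated at 500/well onto confluent HFF monolayers and cultured continuously; 72 h at 37 °C, 5% CO2. Lysed cells read with chlorophenol red-β-d-galactopyranoside at A570, normalized to untreated control; EC50 from variable-slope log(inhibitor)-response fit, three experiments (n = 4 replicates).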
# [6] = tested on: HFF; assay: Cytotoxicity against HFF after 72 hrs; type: cell-based; conditions: human
# Summary of the method: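 Confluent HFF monolayers given serial dilutions in complete DMEM with 0.2% DMSO for 72 h; viable cells by MTS colorimetric assay, normalized to untreated cells.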
# Sequence of Actin (Toxoplasma gondii) (P53476 whole entry): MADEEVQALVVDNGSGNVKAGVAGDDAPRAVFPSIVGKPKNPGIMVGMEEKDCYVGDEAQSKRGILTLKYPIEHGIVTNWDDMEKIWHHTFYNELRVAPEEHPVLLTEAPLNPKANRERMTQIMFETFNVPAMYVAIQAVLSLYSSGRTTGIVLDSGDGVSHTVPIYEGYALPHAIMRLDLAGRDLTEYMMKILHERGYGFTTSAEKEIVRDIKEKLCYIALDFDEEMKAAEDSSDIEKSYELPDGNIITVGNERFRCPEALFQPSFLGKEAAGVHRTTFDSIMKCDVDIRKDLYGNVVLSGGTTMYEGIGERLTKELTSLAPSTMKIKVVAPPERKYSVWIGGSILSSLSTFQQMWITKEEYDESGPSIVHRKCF
Structure (SMILES),EC50 [5] [nM],further results
CO[C@@H]1C(=O)O[C@H](C)[C@H](C)/C=C(\C)C[C@H](C)C(=O)N[C@@H](C)C(=O)N(C)[C@H](Cc2c[nH]c3ccccc23)C(=O)N[C@H]1c1ccccc1,510,fold change (FC) [1]: 1.5; Activity [2]: Active; Activity [3]: Active; Activity [4]: Dose-dependent effect
CO[C@@H]1C(=O)O[C@H](C)[C@H](C)/C=C(\C)C[C@H](C)C(=O)N[C@@H](C)C(=O)N(C)[C@H](Cc2c[nH]c3ccccc23)C(=O)N[C@H]1c1ccc(CCO)cc1,600,
CO[C@@H]1C(=O)O[C@H](C)[C@H](C)/C=C(\C)C[C@H](C)C(=O)N[C@@H](C)C(=O)N(C)[C@H](Cc2c(Cl)[nH]c3ccccc23)C(=O)N[C@H]1c1ccc(O)cc1,220,Activity [6]: Toxic
C/C1=C\[C@@H](C)[C@@H](C)OC(=O)C[C@H](c2ccc(O)cc2)NC(=O)[C@@H](Cc2c[nH]c3ccccc23)N(C)C(=O)[C@H](C)NC(=O)[C@@H](C)C1,480,Activity [6]: Toxic
CO[C@@H]1C(=O)O[C@H](C)[C@H](C)/C=C(\C)C[C@H](C)C(=O)N[C@@H](C)C(=O)N(C)[C@H](Cc2c[nH]c3ccccc23)C(=O)N[C@H]1c1ccc(C(N)=O)cc1,≥ 45000,
CO[C@@H]1C(=O)O[C@H](C)[C@H](C)/C=C(\C)C[C@H](C)C(=O)N[C@@H](C)C(=O)N(C)[C@H](Cc2c[nH]c3ccccc23)C(=O)N[C@H]1c1ccc(F)cc1,320,
CO[C@@H]1C(=O)O[C@H](C)[C@H](C)/C=C(\C)C[C@H](C)C(=O)N[C@@H](C)C(=O)N(C)[C@H](Cc2c[nH]c3ccccc23)C(=O)N[C@H]1c1ccc(N)cc1,660,
CO[C@@H]1C(=O)O[C@H](C)[C@H](C)/C=C(\C)C[C@H](C)C(=O)N[C@@H](C)C(=O)N(C)[C@H](Cc2c[nH]c3ccccc23)C(=O)N[C@H]1c1ccc([N+](=O)[O-])cc1,610,
CO[C@@H]1C(=O)O[C@H](C)[C@H](C)/C=C(\C)C[C@H](C)C(=O)N[C@@H](C)C(=O)N(C)[C@H](Cc2c[nH]c3ccccc23)C(=O)N[C@H]1c1ccc(C#N)cc1,380,
CO[C@@H]1C(=O)O[C@H](C)[C@H](C)/C=C(\C)C[C@H](C)C(=O)N[C@@H](C)C(=O)N(C)[C@H](Cc2c[nH]c3ccccc23)C(=O)N[C@H]1c1ccc(CO)cc1,740,
CO[C@@H]1C(=O)O[C@H](C)[C@H](C)/C=C(\C)C[C@H](C)C(=O)N[C@@H](C)C(=O)N(C)[C@H](Cc2c[nH]c3ccccc23)C(=O)N[C@H]1c1ccc(-c2ccccc2)cc1,1340,
CO[C@@H]1C(=O)O[C@H](C)[C@H](C)/C=C(\C)C[C@H](C)C(=O)N[C@@H](C)C(=O)N(C)[C@H](Cc2c[nH]c3ccccc23)C(=O)N[C@H]1c1ccc(O)cc1,560,Activity [2]: Active; Activity [3]: Active; Activity [4]: Dose-dependent effect; Activity [6]: Toxic
CO[C@@H]1C(=O)O[C@H](C)[C@H](C)/C=C(\C)C[C@H](C)C(=O)N[C@@H](C)C(=O)N(C)[C@H](Cc2c[nH]c3ccccc23)C(=O)N[C@H]1c1ccc(C)cc1,530,
C/C1=C\[C@H](C)C[C@H](C)OC(=O)C[C@H](c2ccc(O)cc2)NC(=O)[C@@H](Cc2c(Br)[nH]c3ccccc23)N(C)C(=O)[C@H](C)NC(=O)[C@@H](C)C1 [JASPAMIDE],340,fold change (FC) [1]: 1.5; Activity [4]: Active; Activity [6]: Toxic
COc1ccc([C@@H]2NC(=O)[C@@H](Cc3c[nH]c4ccccc34)N(C)C(=O)[C@H](C)NC(=O)[C@@H](C)C/C(C)=C/[C@@H](C)[C@@H](C)OC(=O)[C@H]2OC)cc1,690,

# Reference: ChEMBL document CHEMBL2424601, “Synthetic chondramide A analogues stabilize filamentous actin and block invasion by Toxoplasma gondii” (J Nat Prod, 2013)
